ChEMBL document CHEMBL1821598, “Synthesis, structure-activity relationship and biological evaluation of anticancer activity for novel N-substituted sophoridinic acid derivatives” (Bioorg Med Chem Lett, 2011)
≈ marks a conversion by molar mass, not a printed value. Calls of active or inactive are those of the source. The calls are words filed in the database; no cut-off is given here.

What was measured:
[1] = test system: HepG2; assay: Inhibition of cell proliferation of human HepG2 cells at 30 ug/mL after 48 hrs by Sulforhodamine B assay; format: functional; conditions: HepG2, 48 h
Summary of the method: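 HepG2 cells exposed to test compounds at 30 μg/mL for 48 h. HCPT at 30 μg/mL was the positive control. Proliferation was read by SRB and reported as % inhibition. Values are mean ± SD of three separate experiments.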

[2] = test system: HepG2; assay: Cytotoxicity against human HepG2 cells after 48 hrs by Sulforhodamine B assay; format: functional, cell-based; conditions: for IC50: HepG2, 48 h
Summary of the method: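 HepG2 cells treated at a series of concentrations for 48 h. Cell death was read by sulforhodamine B staining.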

[3] = test system: HepG2; assay: Cell cycle arrest in human HepG2 cells assessed as accumulation at S phase at 20 ug/mL after 12 hrs by flow cytometry (Rvb= 25.4%); format: functional
Summary of the method: (§1)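 HepG2 cells incubated with or without compound at 20 μg/mL for 4, 12 or 24 h. Cell cycle distribution (G0/G1, S, G2/M) was read from DNA content by flow cytometry. Untreated cells served as control.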

[4] = Inhibition of cell proliferation of human […] cells at 30 ug/mL after 48 hrs by Sulforhodamine B assay; format: functional
Summary of the method: (§2)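 Human tumor cell lines were treated at 30 μg/mL for 48 h. Antiproliferative activity was measured by SRB assay.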

[5] = test system: HepG2; assay: Cell cycle arrest in human HepG2 cells assessed as accumulation at G2/M phase at 20 ug/mL after 24 hrs by flow cytometry (Rvb= 11.5%); format: functional; summary of the method: as §1
[6] = test system: HepG2; assay: Cell cycle arrest in human HepG2 cells assessed as accumulation at G2/M phase at 20 ug/mL after 4 hrs by flow cytometry (Rvb= 11.5%); format: functional; summary of the method: as §1
[7] = molecular target: T1, DNA topoisomerase 1 (Homo sapiens) (UniProt P11387); assay: Inhibition of DNA topoisomerase 1 using DNA substrate after 0.5 hrs by gel electrophoresis
T1 sequence (whole entry): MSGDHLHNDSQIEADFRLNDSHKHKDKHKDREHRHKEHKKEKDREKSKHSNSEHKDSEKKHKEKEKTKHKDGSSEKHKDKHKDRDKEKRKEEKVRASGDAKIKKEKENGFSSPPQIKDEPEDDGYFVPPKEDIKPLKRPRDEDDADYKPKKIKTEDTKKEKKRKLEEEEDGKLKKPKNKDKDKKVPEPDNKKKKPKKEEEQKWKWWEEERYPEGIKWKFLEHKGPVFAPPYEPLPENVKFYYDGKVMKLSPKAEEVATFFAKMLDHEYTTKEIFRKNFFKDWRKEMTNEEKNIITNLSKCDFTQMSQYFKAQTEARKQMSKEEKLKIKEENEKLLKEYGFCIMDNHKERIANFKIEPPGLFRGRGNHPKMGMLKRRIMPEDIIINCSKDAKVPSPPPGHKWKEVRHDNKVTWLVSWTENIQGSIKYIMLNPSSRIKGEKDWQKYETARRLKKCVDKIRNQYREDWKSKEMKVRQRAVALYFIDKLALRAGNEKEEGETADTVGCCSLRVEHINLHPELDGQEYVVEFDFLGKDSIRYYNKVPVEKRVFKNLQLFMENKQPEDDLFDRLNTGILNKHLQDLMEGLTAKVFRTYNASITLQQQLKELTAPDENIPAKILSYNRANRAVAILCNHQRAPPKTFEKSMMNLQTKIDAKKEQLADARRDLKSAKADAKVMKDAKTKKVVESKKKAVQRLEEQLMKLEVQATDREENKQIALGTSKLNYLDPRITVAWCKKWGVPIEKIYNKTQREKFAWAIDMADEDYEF
Summary of the method: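 Run over a range of concentrations, with HCPT as positive control.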

[8] = test system: MCF7; assay: Inhibition of cell proliferation of human MCF7 cells at 30 ug/mL after 48 hrs by Sulforhodamine B assay; format: functional; conditions: MCF7, 48 h; summary of the method: as §2
[9] = test system: HepG2; assay: Cell cycle arrest in human HepG2 cells assessed as accumulation at G2/M phase at 20 ug/mL after 12 hrs by flow cytometry (Rvb= 11.5%); format: functional; summary of the method: as §1
[10] = test system: HepG2; assay: Cell cycle arrest in human HepG2 cells assessed as accumulation at G0/G1 phase at 20 ug/mL after 12 hrs by flow cytometry (Rvb= 63.1%); format: functional; summary of the method: as §1
[11] = test system: HepG2; assay: Induction of apoptosis in human HepG2 cells assessed as disappearance of nuclear membrane and appearance of apoptotic body at 20 ug/mL after 48 hrs by microscopy relative to control; format: functional, cell-based
Summary of the method: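 HepG2 cells untreated or treated at 20 μg/mL for 48 h. Cells were harvested onto slides and examined by microscopy for apoptotic morphology.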

[12] = test system: A549; assay: Inhibition of cell proliferation of human A549 cells at 30 ug/mL after 48 hrs by Sulforhodamine B assay; format: functional; conditions: A549, 48 h; summary of the method: as §2
[13] = test system: HepG2; assay: Cell cycle arrest in human HepG2 cells assessed as accumulation at G0/G1 phase at 20 ug/mL after 4 hrs by flow cytometry (Rvb= 63.1%); format: functional; summary of the method: as §1
[14] = test system: HepG2; assay: Cell cycle arrest in human HepG2 cells assessed as accumulation at S phase at 20 ug/mL after 4 hrs by flow cytometry (Rvb= 25.4%); format: functional; summary of the method: as §1
[15] = test system: HepG2; assay: Cell cycle arrest in human HepG2 cells assessed as accumulation at G0/G1 phase at 20 ug/mL after 24 hrs by flow cytometry (Rvb= 63.1%); format: functional; summary of the method: as §1
[16] = test system: HepG2; assay: Cell cycle arrest in human HepG2 cells assessed as accumulation at S phase at 20 ug/mL after 24 hrs by flow cytometry (Rvb= 25.4%); format: functional; summary of the method: as §1

SMILES: CC[C@@]1(O)C(=O)OCc2c1cc1n(c2=O)Cc2cc3cc(O)ccc3nc2-1 [HYDROXYCAMPTOTHECIN]
- inhibition at 30 µg/mL [1]: 92%

SMILES: O=C(O)CCC[C@H]1[C@H]2CCCN3CCC[C@@H](CN1C(=O)OCc1ccccc1)[C@@H]23
- inhibition at 30 µg/mL [1]: 8.4%

SMILES: COc1ccc(CN2C[C@@H]3CCCN4CCC[C@@H]([C@H]34)[C@@H]2CCCC(=O)O)cc1
- inhibition at 30 µg/mL [1]: < 5%

SMILES: CC(C)(C)C(=O)N1C[C@@H]2CCCN3CCC[C@@H]([C@H]23)[C@@H]1CCCC(=O)O
- inhibition at 30 µg/mL [1]: 41.1%
- inhibition [2]: Dose-dependent effect
- IC50 [2]: 43.6 µg/mL (≈ 124 µM)

SMILES: Cc1ccc(S(=O)(=O)N2C[C@@H]3CCCN4CCC[C@@H]([C@H]34)[C@@H]2CCCC(=O)O)cc1
- inhibition at 30 µg/mL [1]: 13.4%

SMILES: CC(=O)N1C[C@@H]2CCCN3CCC[C@@H]([C@H]23)[C@@H]1CCCC(=O)O
- inhibition at 30 µg/mL [1]: 11.2%

SMILES: COc1cc(C(=O)N2C[C@@H]3CCCN4CCC[C@@H]([C@H]34)[C@@H]2CCCC(=O)O)cc(OC)c1OC
- inhibition at 30 µg/mL [1]: 11.8%

SMILES: COc1ccc(C(=O)N2C[C@@H]3CCCN4CCC[C@@H]([C@H]34)[C@@H]2CCCC(=O)O)cc1[N+](=O)[O-]
- inhibition at 30 µg/mL [1]: < 5%

SMILES: O=C(O)CCC[C@H]1[C@H]2CCCN3CCC[C@@H](CN1S(=O)(=O)c1ccccc1)[C@@H]23
- inhibition at 30 µg/mL [1]: < 5%

SMILES: COC(=O)N1C[C@@H]2CCCN3CCC[C@@H]([C@H]23)[C@@H]1CCCC(=O)O
- inhibition at 30 µg/mL [1]: 7.8%

SMILES: O=C(O)CCC[C@H]1[C@H]2CCCN3CCC[C@@H](CN1C(=O)c1ccccc1)[C@@H]23
- inhibition at 30 µg/mL [1]: < 5%

SMILES: Cc1ccc(CN2C[C@@H]3CCCN4CCC[C@@H]([C@H]34)[C@@H]2CCCC(=O)O)cc1
- inhibition at 30 µg/mL [1]: < 5%

SMILES: CCOC(=O)N1C[C@@H]2CCCN3CCC[C@@H]([C@H]23)[C@@H]1CCCC(=O)O
- inhibition at 30 µg/mL [1]: 19.9%

SMILES: O=C(O)CCC[C@H]1[C@H]2CCCN3CCC[C@@H](CN1C(=O)CBr)[C@@H]23
- Activity [3]: 38.3%
- inhibition at 30 µg/mL [4]: 68%
- Activity [5]: 10.4%
- Activity [6]: 9.43%
- inhibition [7]: Active
- inhibition at 30 µg/mL [8]: 73.3%
- inhibition at 30 µg/mL [1]: 88%
- Activity [9]: 7.88%
- Activity [10]: 53.8%
- inhibition [2]: Dose-dependent effect
- IC50 [2]: 15.4 µg/mL (≈ 39.8 µM)
- Activity [11]: Active
- inhibition at 30 µg/mL [12]: 40%
- Activity [13]: 50.4%
- Activity [14]: 40.2%
- Activity [15]: 47.7%
- Activity [16]: 41.8%

SMILES: O=C(O)CCC[C@H]1[C@H]2CCCN3CCC[C@@H](CN1C(=O)c1cccc([N+](=O)[O-])c1)[C@@H]23
- inhibition at 30 µg/mL [1]: < 5%

SMILES: O=C(O)CCC[C@H]1[C@H]2CCCN3CCC[C@@H](CN1C(=O)c1ccc(F)cc1)[C@@H]23
- inhibition at 30 µg/mL [1]: < 5%

SMILES: Cc1c(C(=O)N2C[C@@H]3CCCN4CCC[C@@H]([C@H]34)[C@@H]2CCCC(=O)O)cccc1[N+](=O)[O-]
- inhibition at 30 µg/mL [1]: 8.9%

SMILES: O=C1CCC[C@@H]2[C@H]3CCCN4CCC[C@H](CN12)[C@@H]34 [SOPHORIDINE]
- inhibition [7]: Active
- inhibition at 30 µg/mL [1]: 13.8%

SMILES: COc1ccc(C(=O)N2C[C@@H]3CCCN4CCC[C@@H]([C@H]34)[C@@H]2CCCC(=O)O)cc1
- inhibition at 30 µg/mL [1]: < 5%

SMILES: CC(Br)C(=O)N1C[C@@H]2CCCN3CCC[C@@H]([C@H]23)[C@@H]1CCCC(=O)O (stereo partly drawn)
- inhibition at 30 µg/mL [1]: 15.6%

SMILES: O=C(O)CCC[C@H]1[C@H]2CCCN3CCC[C@@H](CN1C(=O)c1ccc4c(c1)OCO4)[C@@H]23
- inhibition at 30 µg/mL [1]: 11.4%

SMILES: Cc1ccc(C(=O)N2C[C@@H]3CCCN4CCC[C@@H]([C@H]34)[C@@H]2CCCC(=O)O)cc1
- inhibition at 30 µg/mL [1]: 8.5%

SMILES: O=C(O)CCC[C@@H]1NC[C@@H]2CCCN3CCC[C@H]1[C@H]23 [SOPHORIDINIC ACID]
- inhibition at 30 µg/mL [1]: 10.3%

SMILES: O=C(O)CCC[C@H]1[C@H]2CCCN3CCC[C@@H](CN1C(=O)c1ccc(F)c([N+](=O)[O-])c1)[C@@H]23
- inhibition at 30 µg/mL [1]: 7.7%
